Results: ChEMBL document CHEMBL1909596, “Synthesis and evaluation of chromenyl barbiturates and thiobarbiturates as potential antitubercular agents” (Bioorg Med Chem Lett, 2011)
Values after ≈ are worked out from the molar mass of the structure shown.

Key:
[1] = test system: Mycobacterium tuberculosis; assay: Antimycobacterial activity against Mycobacterium tuberculosis H37Rv ATCC 27294 by microplate alamar blue assay; assay type: functional, organism-based
Summary of the method: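 Strain grown in BACTEC 12B medium, broth microdilution with Alamar Blue read-out (TAACF protocol). Primary screen at 6.25 µg/mL; compounds reaching ≥90% growth inhibition retested in 10 twofold dilutions, typically from 100. MIC taken as the lowest concentration giving 90% fluorescence reduction relative to controls. Fluorescent compounds tested in BACTEC 460 radiometric system instead. Rifampin control.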

[2] = Cytotoxicity against african green monkey Vero cells after 72 hrs by celltiter-glo luminescent cell viability assay; assay type: cell-based; conditions: chlorocebus sabaeus
Summary of the method: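 VERO cells exposed to compounds for 72 h. Viability read from ATP content by luminescence. CC50 derived by curve fitting of dose–response curves.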

[3] = Selectivity index, ratio of CC50 african green monkey Vero cells to IC90 for Mycobacterium tuberculosis H37Rv ATCC 27294; assay type: toxicity, cell-based
Summary of the method: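 SI calculated as VERO CC50 (72 h luminescent ATP viability assay, curve-fitted) divided by the MABA MIC (90% fluorescence reduction endpoint) for H37Rv.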

`Cc1c(C(=O)c2ccc(Cl)cc2)oc2cc3occ(C=C4C(=O)NC(=O)NC4=O)c(=O)c3cc12` gave an IC50 [1] of 65.1 µg/mL (≈ 136 µM) and an IC90 [1] of 93 µg/mL (≈ 195 µM).

`Cc1c(C(=O)c2ccc(Br)cc2)oc2cc3occ(C=C4C(=O)NC(=O)NC4=O)c(=O)c3cc12` gave an IC50 [1] of 38.5 µg/mL (≈ 73.9 µM) and an IC90 [1] of 55.4 µg/mL (≈ 106 µM).

In the case of `COc1ccc(C(=O)c2oc3cc4occ(C=C5C(=O)NC(=O)NC5=O)c(=O)c4cc3c2C)cc1`, the IC50 [1] is reported as over 100 µg/mL and the IC90 [1] is reported as over 100 µg/mL.

In the case of `Cc1ccc(C(=O)c2oc3cc4occ(C=C5C(=O)NC(=O)NC5=O)c(=O)c4cc3c2C)cc1`, the IC50 [1] is reported as 55.2 µg/mL (≈ 121 µM) and the IC90 [1] is reported as 84.7 µg/mL (≈ 186 µM).

Molecule `Cc1c(C(=O)c2ccc(-c3ccccc3)cc2)oc2cc3occ(C=C4C(=O)NC(=O)NC4=O)c(=O)c3cc12` has an IC50 [1] of over 100 µg/mL and an IC90 [1] of over 100 µg/mL.

`Cc1c(C(=O)c2ccc(Cl)cc2)oc2cc3occ(C=C4C(=O)NC(=S)NC4=O)c(=O)c3cc12` showed an IC50 [1] of 42 µg/mL (≈ 85.3 µM) and an IC90 [1] of 63.8 µg/mL (≈ 129 µM).

`COc1ccc(C(=O)c2oc3cc4occ(C=C5C(=O)NC(=S)NC5=O)c(=O)c4cc3c2C)cc1` gave an IC50 [1] of over 100 µg/mL and an IC90 [1] of over 100 µg/mL.

With `Cc1c(C(=O)c2ccccc2)oc2cc3occ(C=C4C(=O)NC(=S)NC4=O)c(=O)c3cc12` the IC50 [1] was over 100 µg/mL and the IC90 [1] was over 100 µg/mL.

In the case of `Cc1cc(=O)oc2cc3occ(C=C4C(=O)NC(=O)NC4=O)c(=O)c3cc12`, the IC50 [1] is reported as over 100 µg/mL and the IC90 [1] is reported as over 100 µg/mL.

For `Cc1cc(=O)oc2c(C)c3occ(C=C4C(=O)NC(=O)NC4=O)c(=O)c3cc12`, the IC50 [1] was 4.71 µg/mL (≈ 12.4 µM), the IC90 [1] was 5.9 µg/mL (≈ 15.5 µM) and the CC50 at 72 h [2] was 14.3 µg/mL (≈ 37.5 µM). The selectivity ratio [3] was 2.41.

`Cc1cc(=O)oc2cc3occ(C=C4C(=O)NC(=S)NC4=O)c(=O)c3cc12` gave an IC50 [1] of over 100 µg/mL and an IC90 [1] of over 100 µg/mL.

For `NC(=O)c1cnccn1` [PYRAZINAMIDE], the IC90 [1] was over 20 µg/mL.
